Square brackets hold non-standard residues; d marks the D form. Peptide text beside a SMILES is read from it. dPhe(4-Cl) = N[C@H](Cc1ccc(Cl)cc1)C(=O)O; dPhe(4-F) = N[C@H](Cc1ccc(F)cc1)C(=O)O; d2Nal = N[C@H](Cc1ccc2ccccc2c1)C(=O)O

The text below walks through data of ChEMBL document CHEMBL1123964, “Potent, long-acting luteinizing hormone-releasing hormone antagonists containing new synthetic amino acids: N,N'-dialkyl-D-homoarginines” (J Med Chem, 1988).

Experiment [1] addresses T1, Gonadotropin-releasing hormone receptor (Rattus norvegicus) (UniProt P30969).
T1 sequence (whole entry): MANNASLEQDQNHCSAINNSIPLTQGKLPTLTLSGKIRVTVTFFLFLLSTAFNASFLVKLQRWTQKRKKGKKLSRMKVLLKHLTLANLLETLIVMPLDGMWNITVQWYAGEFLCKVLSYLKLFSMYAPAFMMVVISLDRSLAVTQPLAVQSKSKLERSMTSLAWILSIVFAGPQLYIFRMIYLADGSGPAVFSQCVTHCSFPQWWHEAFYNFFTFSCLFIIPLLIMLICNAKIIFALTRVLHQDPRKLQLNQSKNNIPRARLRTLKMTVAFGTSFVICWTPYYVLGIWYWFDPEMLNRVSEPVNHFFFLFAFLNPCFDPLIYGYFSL
As to the kind of experiment: Antiovulatory activity on diestrus II following administration as a solution in corn oil (24h earlier) in rat. Type of experiment: functional, organism-based. The procedure, abridged:
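Female rats with at least two normal 4-day cycles before the test cycle were selected. They received the analogue sc in corn oil at noon on diestrus II, 24 h before the proestrus dosing time. On the morning of expected estrus the oviducts were examined under a dissecting microscope, and freshly ovulated eggs were counted. ED50 was taken from percent ovulating versus log-dose, with 10 rats per dose group and usually three or more dose groups.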

Experiment [2] has as its target T1, Gonadotropin-releasing hormone receptor (Rattus norvegicus). As to the kind of experiment: Antiovulatory activity on proestrus was measured by administering as a solution in 50% propylene glycol / 0.9% saline in rat. Type of experiment: functional.
Experiment [3] has the same target. As to the kind of experiment: Antiovulatory activity on proestrus following administration of solution in corn oil in rat. It counts as functional, organism-based. The method, boiled down:
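Rats with at least two normal 4-day cycles were used. They were injected sc with the analogue in corn oil at noon on proestrus, about 2 h before the preovulatory LH-RH surge. Oviducts were removed on the morning of expected estrus and checked microscopically for fresh eggs, which were counted. ED50 came from percent of females ovulating plotted against log-dose, with 10 animals per dose group.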

In the case of `CNC(=NCCCC[C@@H](NC(=O)[C@H](Cc1ccc(O)cc1)NC(=O)[C@H](CO)NC(=O)[C@@H](Cc1c[nH]c2ccccc12)NC(=O)[C@@H](Cc1ccc(F)cc1)NC(=O)[C@@H](Cc1ccc2ccccc2c1)NC(C)=O)C(=O)N[C@@H](CC(C)C)C(=O)N[C@@H](CCCN=C(N)N)C(=O)N1CCC[C@H]1C(=O)NCC(N)=O)NC`, the ED50 (ug injection-1) amounted to 5 in experiment [1], 1.7 in experiment [2] and 0.8 in experiment [3].
For `CCCNC(=NCCCC[C@@H](NC(=O)[C@H](Cc1ccc(O)cc1)NC(=O)[C@H](CO)NC(=O)[C@@H](Cc1c[nH]c2ccccc12)NC(=O)[C@@H](Cc1ccc(F)cc1)NC(=O)[C@@H](Cc1ccc2ccccc2c1)NC(C)=O)C(=O)N[C@@H](CC(C)C)C(=O)N[C@@H](CCCN=C(N)N)C(=O)N1CCC[C@H]1C(=O)NCC(N)=O)NCCC`, the ED50 (ug injection-1) in experiment [1] came out at 12; in experiment [2], 2.4; in experiment [3], 4.7.
With `CCNC(=NCCCC[C@@H](NC(=O)[C@H](Cc1ccc(O)cc1)NC(=O)[C@H](CO)NC(=O)[C@@H](Cc1c[nH]c2ccccc12)NC(=O)[C@@H](Cc1ccc(F)cc1)NC(=O)[C@@H](Cc1ccc2ccccc2c1)NC(C)=O)C(=O)N[C@@H](CC(C)C)C(=O)N[C@@H](CCCN=C(N)N)C(=O)N1CCC[C@H]1C(=O)NCC(N)=O)NCC`, the ED50 (ug injection-1) in experiment [1] was 3.5; in experiment [2] it was 1.6; in experiment [3], 1.4.
For the compound `CC(=O)N[C@H](Cc1ccc(Cl)cc1)C(=O)N[C@H](Cc1ccc(Cl)cc1)C(=O)N[C@H](Cc1c[nH]c2ccccc12)C(=O)N[C@@H](CO)C(=O)N[C@@H](Cc1ccc(O)cc1)C(=O)N[C@H](CCCN=C(N)N)C(=O)N[C@@H](CC(C)C)C(=O)N[C@@H](CCCN=C(N)N)C(=O)N1CCC[C@H]1C(=O)N[C@H](C)C(N)=O` (Ac-[dPhe(4-Cl)][dPhe(4-Cl)][dW]SY[dR]LRP[dA]-NH2), the ED50 (ug injection-1) in experiment [1] was 5; in experiment [2], 1.7; in experiment [3], 1.2.
On to `CC(=O)N[C@H](Cc1ccc2ccccc2c1)C(=O)N[C@H](Cc1ccc(F)cc1)C(=O)N[C@H](Cc1c[nH]c2ccccc12)C(=O)N[C@@H](CO)C(=O)N[C@@H](Cc1ccc(O)cc1)C(=O)N[C@H](CCCN=C(N)N)C(=O)N[C@@H](CC(C)C)C(=O)N[C@@H](CCCN=C(N)N)C(=O)N1CCC[C@H]1C(=O)NCC(N)=O` (Ac-[d2Nal][dPhe(4-F)][dW]SY[dR]LRPG-NH2), for which the ED50 (ug injection-1) in experiment [1] was found to be 9; in experiment [2], 2.4; in experiment [3], 1.1.
Taken in the same sequence, the figures for `CCCNC(=NCCCC[C@@H](NC(=O)[C@H](Cc1ccc(O)cc1)NC(=O)[C@H](CO)NC(=O)[C@@H](Cc1c[nH]c2ccccc12)NC(=O)[C@@H](Cc1ccc(Cl)cc1)NC(=O)[C@@H](Cc1ccc(Cl)cc1)NC(C)=O)C(=O)N[C@@H](CC(C)C)C(=O)N[C@@H](CCCN=C(N)N)C(=O)N1CCC[C@H]1C(=O)NCC(N)=O)NCCC` were 16, 2.6 and 2.3.
Taken in the same sequence, the figures for `CC(=O)N1CCC[C@H]1C(=O)N[C@H](Cc1ccc(F)cc1)C(=O)N[C@H](Cc1ccc2ccccc2c1)C(=O)N[C@@H](CO)C(=O)NC(Cc1ccc(O)cc1)C(=O)N[C@@H](Cc1ccc2ccccc2c1)C(=O)N[C@@H](CC(C)C)C(=O)N[C@@H](CCCN=C(N)N)C(=O)N1CCC[C@H]1C(=O)NCC(N)=O` (stereo in doubt) were 140, 2.2 and 3.3.
Take `CC(=O)N[C@H](Cc1ccc(Cl)cc1)C(=O)N[C@H](Cc1ccc(Cl)cc1)C(=O)N[C@H](Cc1c[nH]c2ccccc12)C(=O)N[C@@H](CO)C(=O)N[C@@H](Cc1ccc(O)cc1)C(=O)N[C@H](CCCCN=C(N)N)C(=O)N[C@@H](CC(C)C)C(=O)N[C@@H](CCCN=C(N)N)C(=O)N1CCC[C@H]1C(=O)N[C@H](C)C(N)=O`: the figures for the ED50 (ug injection-1) in experiment [1], in experiment [2] and in experiment [3] were under 8, 1.3 and 2, respectively.
Consider `CNC(=NCCCC[C@@H](NC(=O)[C@H](Cc1ccc(O)cc1)NC(=O)[C@H](CO)NC(=O)[C@@H](Cc1c[nH]c2ccccc12)NC(=O)[C@@H](Cc1ccc(Cl)cc1)NC(=O)[C@@H](Cc1ccc(Cl)cc1)NC(C)=O)C(=O)N[C@@H](CC(C)C)C(=O)N[C@@H](CCCN=C(N)N)C(=O)N1CCC[C@H]1C(=O)N[C@H](C)C(N)=O)NC`, for which the ED50 (ug injection-1) in experiment [1] turned out to be 5.6; in experiment [2], 1.6; in experiment [3], 1.
